ChEMBL document CHEMBL3745705, “Discovery of Oral VEGFR-2 Inhibitors with Prolonged Ocular Retention That Are Efficacious in Models of Wet Age-Related Macular Degeneration” (J Med Chem, 2015)
pIC50: −log10 of the molar value. Converted amounts (≈) assume the structure as drawn.

Legend:
[1] = organism: Mus musculus; assay: animal or person; conditions: C57BL/6, po, read-out: INH
[2] = Aqueous solubility of the compound at pH 6.8; conditions: aqueous medium
[3] = test system: Mus musculus; assay: Antiangiogenic activity in po dosed C57BL/6 mouse laser-induced choroidal neovascularization assessed as inhibition of neovascular lesion formation administered qd for 6 days measured on day 7 by microscopic analysis; assay type: functional; conditions: C57BL/6, po
[4] = test system: Rattus norvegicus; assay: Antiangiogenic activity in po dosed Brown Norway rat laser-induced choroidal neovascularization model assessed as inhibition of neovascular lesion formation administered qd for 14 days by microscopic analysis; assay type: functional; conditions: 336 h
Outline: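 Male Brown Norway rats, about 12 weeks old, dosed by oral gavage starting about 1 h before laser. Lesions were made under ketamine/xylazine i.p. (40–80 / 5–10 mg/kg) with 532 nm laser pulses (30 ms, 190 mW, 200 µm spot), about 4 lesions per eye and 10 rats per group. Vessels were labelled with i.v. 2,000 kD FITC dextran, eyes fixed in 4% paraformaldehyde, and CNV area measured blinded.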

[5] = test system: Plasma; assay: Dose normalized AUC (0 to 24 hrs) in Brown Norway rat plasma at 6 mg/kg, po; assay type: ADME, organism-based; conditions: in vivo
[6] = Dose normalized AUC (0 to 24 hrs) in Brown Norway rat retina at 6 mg/kg, po; assay type: ADME, organism-based; conditions: in vivo
[7] = Dose normalized AUC (0 to 24 hrs) in Brown Norway rat posteior eye cup at 6 mg/kg, po; assay type: ADME, organism-based; conditions: in vivo
[8] = test system: Plasma; assay: Dose normalized Cmax in Brown Norway rat plasma at 6 mg/kg, po; assay type: ADME, organism-based; conditions: in vivo
[9] = Dose normalized Cmax in Brown Norway rat retina at 6 mg/kg, po; assay type: ADME, organism-based; conditions: in vivo
[10] = Dose normalized Cmax in Brown Norway rat posteior eye cup at 6 mg/kg, po; assay type: ADME, organism-based; conditions: in vivo
[11] = test system: Plasma; assay: Dose normalized plasma concentration in Brown Norway rat plasma at 6 mg/kg, po measured at 24 hrs by LC-MS/MS analysis; assay type: ADME, organism-based; conditions: in vivo
[12] = Dose normalized drug uptake in Brown Norway rat retina at 6 mg/kg, po by LC-MS/MS analysis; assay type: ADME, organism-based; conditions: in vivo
[13] = test system: Rattus norvegicus; assay: AUC (0 to 8 hrs) in Brown Norway rat at 3 mg/kg, po by LC-MS/MS analysis; assay type: ADME, organism-based; design: dose 3 mg/kg, time < 8 hr, route oral; conditions: in vivo
[14] = Volume of distribution at steady state in Brown Norway rat at 3 mg/kg, po or 1 mg/kg, iv by LC-MS/MS analysis; assay type: ADME, organism-based; conditions: in vivo, read-out: Vdss
[15] = Half life in Brown Norway rat at 3 mg/kg, po or 1 mg/kg, iv by LC-MS/MS analysis; assay type: ADME, organism-based; conditions: in vivo
[16] = Cmax in Brown Norway rat at 3 mg/kg, po or 1 mg/kg, iv by LC-MS/MS analysis; assay type: ADME, organism-based; conditions: in vivo
[17] = test system: Rattus norvegicus; assay: Oral bioavailability in Brown Norway rat at 3 mg/kg by LC-MS/MS analysis; assay type: ADME, organism-based; conditions: in vivo
[18] = Dose normalized drug uptake in Brown Norway rat posteior eye cup at 6 mg/kg, po; assay type: ADME, organism-based; conditions: in vivo
[19] = biological target: Mast/stem cell growth factor receptor Kit (Homo sapiens, UniProt P10721); assay: Inhibition of c-Kit (unknown origin)
Outline: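 Selectivity measured in a 62-kinase panel, with results reported as IC50 (µM).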

Sequence of Mast/stem cell growth factor receptor Kit (P10721 whole entry): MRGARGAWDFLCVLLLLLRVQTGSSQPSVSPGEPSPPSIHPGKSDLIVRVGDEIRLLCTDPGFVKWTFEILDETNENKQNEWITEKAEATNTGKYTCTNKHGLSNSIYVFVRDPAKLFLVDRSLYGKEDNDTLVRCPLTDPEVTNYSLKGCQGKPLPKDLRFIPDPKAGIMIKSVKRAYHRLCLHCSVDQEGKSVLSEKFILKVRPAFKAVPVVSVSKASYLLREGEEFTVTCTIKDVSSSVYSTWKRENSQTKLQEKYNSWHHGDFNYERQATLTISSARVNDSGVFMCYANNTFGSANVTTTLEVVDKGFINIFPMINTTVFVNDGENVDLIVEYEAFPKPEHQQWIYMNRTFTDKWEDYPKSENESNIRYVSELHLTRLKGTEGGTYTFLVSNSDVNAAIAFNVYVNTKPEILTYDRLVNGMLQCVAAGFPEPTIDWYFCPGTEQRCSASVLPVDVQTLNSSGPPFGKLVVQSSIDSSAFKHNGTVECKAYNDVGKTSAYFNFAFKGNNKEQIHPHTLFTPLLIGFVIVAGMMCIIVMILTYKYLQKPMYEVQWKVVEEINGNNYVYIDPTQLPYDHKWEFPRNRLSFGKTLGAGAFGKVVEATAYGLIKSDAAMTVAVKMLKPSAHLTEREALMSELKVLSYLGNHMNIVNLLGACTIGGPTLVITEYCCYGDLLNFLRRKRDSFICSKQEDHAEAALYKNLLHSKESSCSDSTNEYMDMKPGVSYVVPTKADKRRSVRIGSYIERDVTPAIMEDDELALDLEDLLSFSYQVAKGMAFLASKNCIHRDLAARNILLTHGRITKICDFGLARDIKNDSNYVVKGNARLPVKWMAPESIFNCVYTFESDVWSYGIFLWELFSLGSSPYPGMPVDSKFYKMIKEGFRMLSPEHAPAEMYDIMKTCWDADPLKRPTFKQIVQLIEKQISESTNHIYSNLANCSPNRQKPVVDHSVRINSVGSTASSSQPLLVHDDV

Row | SMILES | inhibition in vivo at 10 mg/kg [1] [%] | solubility [2] [µM] | further results
1 | C[C@@H]1Cc2c(ncnc2Oc2ccc3c(ccn3C(=O)Nc3cc(C4(C)CC4)[nH]n3)c2)CN1 | 48 |  | 
2 | CC(C)(C)c1cc(NC(=O)n2ccc3cc(Oc4ncnc5c4CCNC5)ccc32)n[nH]1 | 0 | 682 (≈ 294 µg/mL) | 
3 | CC(C)c1cc(NC(=O)n2ccc3cc(Oc4ncnc5c4CCNC5)ccc32)n[nH]1 | 0 | 833 (≈ 348 µg/mL) | 
4 | C[C@H]1Cc2c(ncnc2Oc2ccc3c(ccn3C(=O)Nc3cc(C(C)(C)C)on3)c2)CN1 | 96 |  | 
5 | C[C@@H]1Cc2c(ncnc2Oc2ccc3c(ccn3C(=O)Nc3cccc(C(F)(F)F)c3)c2)CN1 | 58 |  | 
6 | O=C(Nc1cccc(C(F)(F)F)c1)n1ccc2cc(Oc3cc(CO)ncn3)ccc21 | 45 |  | 
7 | C[C@H]1Cc2c(ncnc2Oc2ccc3c(ccn3C(=O)Nc3cc(C4(C)CC4)n[nH]3)c2)CN1 | 67 |  | ED50 [3]: 3.4 mg/kg; ED90 [3]: 19.6 mg/kg; ED50 [4]: 2.9 mg/kg; ED90 [4]: 14.6 mg/kg; AUC/dose [5]: 598 nM·h/mg/kg; AUC/dose [6]: 3215 nM·h/mg/kg; AUC/dose [7]: 22266 nM·h/mg/kg; Cmax/dose [8]: 68 nM/mg/kg; Cmax/dose [9]: 170 nM/mg/kg; Cmax/dose [10]: 1067 nM/mg/kg; Cp/dose [11]: 1.6 nM/mg/kg; Druguptake/dose [12]: 122 nM/mg/kg; AUC [13]: 2490 nM·h; Vd [14]: 5.6 L/kg; half-life [15]: 2.3 h; Cmax [16]: 0.514 µM; F [17]: 81%; Druguptake/dose [18]: 1067 nM/mg/kg; pIC50 [19]: 6.22
8 | CC(=O)N1CCc2c(ncnc2Oc2ccc3c(ccn3C(=O)Nc3cccc(C(F)(F)F)c3)c2)C1 | 0 |  | 
9 | C[C@@H]1NCc2ncnc(Oc3ccc4c(ccn4C(=O)Nc4cc(C(C)(C)C)on4)c3)c21 | 33 |  | 
10 | CNCc1cc(Oc2ccc3c(ccn3C(=O)Nc3cccc(C(F)(F)F)c3)c2)ncn1 | 67 | 64 (≈ 28.3 µg/mL) | 
11 | CC1(c2cc(NC(=O)n3ccc4cc(Oc5ncnc6c5CNC6)ccc43)n[nH]2)CC1 | 43 | 489 (≈ 203 µg/mL) | 
12 | O=C(Nc1cccc(C(F)(F)F)c1)n1ccc2cc(Oc3ncnc4c3CNCC4)ccc21 | 0 |  | 
13 | CC(C)c1cc(NC(=O)n2ccc3cc(Oc4ncnc5c4CNC5)ccc32)no1 | 96 | 37 (≈ 15 µg/mL) | 
14 | C[C@@H]1NCc2ncnc(Oc3ccc4c(ccn4C(=O)Nc4cccc(C(F)(F)F)c4)c3)c21 | 41 |  | 
